Active and inactive are the calls of the source. The calls are words filed in the database; no cut-off is given here.

The record followed here is ChEMBL document CHEMBL1131069 (J Med Chem, 1998).

Data set [1] relates to Mus musculus. The experiment in a line: Anticonvulsant activity determined at 30 minutes after the administration of compound using MES test. (+++ = activity at 30 mg/kg). The data set is classed as functional, organism-based. On the set-up: dose 30 mg/kg. The method in brief:
(§1)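 Male CF-1 albino mice (18-25 g) dosed intraperitoneally at 30, 100 or 300 mg/kg. Protection against maximal electroshock-induced seizures was scored 30 min or 4 h after dosing.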

Data set [2] concerns Mus musculus. The experiment in a line: Anticonvulsant activity determined at 30 minutes after the administration of compound using sc Ptz test. (+++ = activity at 30 mg/kg). The data set is classed as functional, organism-based. More on the design: dose 30 mg/kg. In a few lines: (§2)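 Male CF-1 mice (18-25 g) dosed ip at 30, 100 or 300 mg/kg. Pentylenetetrazol in 0.9% NaCl was injected sc at 0.01 mL/g. Tests were run 30 min or 4 h after dosing.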

Data set [3] has as its system Mus musculus. The data set can be described thus: Anticonvulsant activity determined at 4 hours after the administration of compound using MES test.(++= signify activity at 100 mg/kg). The data set is classed as functional, organism-based. More on the design: dose 100 mg/kg. The method in brief: as §1
The subject of data set [4] is Mus musculus. The data set can be described thus: Anticonvulsant activity determined at 4 hours after the administration of compound using sc Ptz test. (- denotes activity at 300 mg/kg). The data set is classed as functional, organism-based. On the set-up: dose 300 mg/kg. The method in brief:
as §2

Data set [5] deals with Rattus norvegicus. The experiment in a line: Anticonvulsant activity was determined in rats at a dose of 30 mg/kg after 1 hour by MES test. (++++ denotes activity in 75-100% of administered animals). The data set is classed as functional, organism-based. More on the design: dose 30 mg/kg.
Data set [6] has as its system Rattus norvegicus. The data set can be described thus: Anticonvulsant activity was determined in rats at a dose of 30 mg/kg after 2 hour by MES test. (++++ denotes activity in 75-100% of administered animals). The data set is classed as functional, organism-based. More on the design: dose 30 mg/kg.
For data set [7], the system named is Rattus norvegicus. The experiment in a line: Anticonvulsant activity was determined in rats at a dose of 30 mg/kg after 30 minutes by MES test. (++++ denotes activity in 75-100% of administered animals). The data set is classed as functional, organism-based. On the set-up: dose 30 mg/kg.
Data set [8] relates to Rattus norvegicus. The experiment in a line: Anticonvulsant activity was determined in rats at a dose of 30 mg/kg after 4 hour by MES test. (++ denotes activity in 25-50% of administered animals). The data set is classed as functional, organism-based. More on the design: dose 30 mg/kg.
In data set [9] the test system is Rattus norvegicus. The data set can be described thus: Anticonvulsant activity was determined in rats at a dose of 30 mg/kg after 15 minutes by MES test. (++++ denotes activity in 75-100% of administered animals). The data set is classed as functional, organism-based. On the set-up: dose 30 mg/kg.
Data set [10] has as its system Rattus norvegicus. The data set can be described thus: Toxicity was determined in rats at a dose of 30 mg/kg after 4 hour. (- denotes no activity in administered animals). The data set is classed as functional, organism-based. On the set-up: dose 30 mg/kg. In a few lines:
(§3)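 Male Sprague-Dawley rats given a single oral dose of 30 mg/kg and assessed for toxicity 4 h after dosing, with at least four animals per time point. Score is the fraction of animals affected (+ 0-25%); - means no toxicity.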

The nature of data set [11]: Apparent IC50 value by [3H]batrachotoxinin-A-20-alpha-benzoate-binding test performed in rat brain synaptosomes. The data set is classed as subcellular. In a few lines:
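Rat brain synaptosomes, about 400 µg protein per assay, incubated 2 h at 37 °C, pH 7.4, in choline chloride/HEPES/glucose/KCl medium with 10 nM [³H]batrachotoxinin-A-20α-benzoate and scorpion venom. Stopped with cold-free choline chloride/HEPES/CaCl₂/MgSO₄ washes, filtered on GF/B, bound radioactivity counted. Protein by Bradford. Apparent IC50 from quadruplicate measurements, mean ± SD.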

The nature of data set [12]: Neurotoxicity determined at 30 minutes after the administration of compound by rotarod test.(++= signify activity at 100 mg/kg). The data set is classed as toxicity, organism-based. More on the design: dose 100 mg/kg. The conditions noted are these: mouse, in vivo, 0.5 h. The method in brief: (§4)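 Male CF-1 mice dosed ip at 30, 100 or 300 mg/kg and tested 30 min or 4 h later on a 1-in. knurled rod turning at 6 rpm. A deficit was failure to stay on the rod for 1 min in each of three trials. Coding: ++ 100, + 300 mg/kg; - means none at 300 mg/kg.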

The nature of data set [13]: Neurotoxicity determined at 4 hours after the administration of compound by rotarod test (++= signify activity at 100 mg/kg). The data set is classed as toxicity, organism-based. More on the design: dose 100 mg/kg. The conditions noted are these: mouse, in vivo. In a few lines:
as §4

Data set [14] relates to Rattus norvegicus. The experiment in a line: Anticonvulsant ED50 activity by MES test in rats dosed orally. The data set is classed as functional. The conditions noted are these: po. The method in brief: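 Male Sprague-Dawley rats (100-150 g) dosed orally. ED50 is the dose protecting 50% of animals against maximal electroshock-induced seizures. […]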

Data set [15] concerns Mus musculus. The experiment in a line: Anticonvulsant activity determined at 30 minutes after the administration of compound using MES test.(++= signify activity at 100 mg/kg). The data set is classed as functional, organism-based. More on the design: dose 100 mg/kg. In a few lines:
as §1

For data set [16], the system named is Rattus norvegicus. The experiment in a line: Anticonvulsant activity was determined in rats at a dose of 30 mg/kg after 2 hour by MES test. (+ denotes activity in 0-25% of administered animals). The data set is classed as functional, organism-based. More on the design: dose 30 mg/kg.
A short description of data set [17]: Neurotoxicity determined at 30 minutes after the administration of compound by rotarod test.(+ = signify activity at 300 mg/kg). The data set is classed as toxicity, organism-based. More on the design: dose 300 mg/kg. The conditions noted are these: mouse, in vivo, 0.5 h. In a few lines: as §4
Data set [18] can be described thus: Neurotoxicity determined at 4 hours after the administration of compound by rotarod test (- denotes activity at 300 mg/kg). The conditions noted are these: mouse, in vivo. More on the design: dose 300 mg/kg. The data set is classed as toxicity, organism-based. The method in brief: as §4
Data set [19] has as its system Rattus norvegicus. The data set can be described thus: Anticonvulsant activity was determined in rats at a dose of 30 mg/kg after 1 hour by MES test. (++ denotes activity in 25-50% of administered animals). The data set is classed as functional, organism-based. On the set-up: dose 30 mg/kg.
Data set [20] concerns Rattus norvegicus. The experiment in a line: Anticonvulsant activity was determined in rats at a dose of 30 mg/kg after 4 hour by MES test. (+ denotes activity in 0-25% of administered animals). On the set-up: dose 30 mg/kg. The data set is classed as functional, organism-based.
Data set [21] in a line: Neurotoxicity determined at 30 minutes after the administration of compound by rotarod test.(- denotes activity at 300 mg/kg). The conditions noted are these: mouse, in vivo, 0.5 h. The data set is classed as toxicity, organism-based. More on the design: dose 300 mg/kg. The method in brief: as §4
Data set [22] in a line: Neurotoxicity determined at 4 hours after the administration of compound by rotarod test(- denotes activity at 300 mg/kg). The data set is classed as toxicity, organism-based. More on the design: dose 300 mg/kg. The conditions noted are these: mouse, in vivo. In a few lines: as §4
Data set [23] is described as follows: Toxicity was determined in rats at a dose of 30 mg/kg after 4 hour (- denotes no activity in administered animals). The data set is classed as organism-based. More on the design: dose 30 mg/kg. The conditions noted are these: rat, in vivo. The method in brief:
as §3

Data set [24] relates to Mus musculus. The experiment in a line: Anticonvulsant activity determined at 4 hours after the administration of compound using MES test.(+ = signify activity at 300 mg/kg). The data set is classed as functional, organism-based. On the set-up: dose 300 mg/kg. In a few lines:
as §1

For data set [25], the system named is Mus musculus. The experiment in a line: Anticonvulsant activity determined at 30 minutes after the administration of compound using MES test. (++= signify activity at 100 mg/kg). The data set is classed as functional, organism-based. On the set-up: dose 100 mg/kg. The method in brief: as §1
Data set [26] deals with Rattus norvegicus. The experiment in a line: Anticonvulsant activity was determined in rats at a dose of 30 mg/kg after 1 hour by MES test. (+ denotes activity in 0-25% of administered animals). The data set is classed as functional, organism-based. More on the design: dose 30 mg/kg.
Data set [27] has as its system Rattus norvegicus. The experiment in a line: Toxicity was determined in rats at a dose of 30 mg/kg after 4 hour. (+ denotes activity in 0-25% of administered animals). The data set is classed as functional, organism-based. On the set-up: dose 30 mg/kg. The method in brief:
as §3

In the case of `Cc1cccc(C)c1N1C(=O)c2ccc(N)cc2C1=O`, the result in the data set on Mus musculus [1], with Mus musculus [2], in the data set on Mus musculus [3], in the data set with Rattus norvegicus [5], with Rattus norvegicus [6] and with Rattus norvegicus [7] was Active. Besides, the outcome in the data set with Rattus norvegicus [9] was Active. Also, the result in the data set on Mus musculus [4] was inactive. Also, the Activity entry was “Weak activity” with Rattus norvegicus [8], “Not toxic” with Rattus norvegicus [10], “Active” in [12] and “Active” in [13]. The 50% inhibitory concentration (IC50) in [11] is 110 nM. The compound further returned an ED50 with Rattus norvegicus [14] of 25.3 µmol/kg.
On to `Cc1cccc(C)c1N1C(=O)c2ccc(Cl)cc2C1=O`, for which the Activity entry (in the data set on Mus musculus [15]; with Mus musculus [3]; in the data set with Rattus norvegicus [16]; with Rattus norvegicus [8]; in [17]; in data set [18]) was “activity in 0-25% of administered animals” each time. Besides, the 50% inhibitory concentration (IC50) in data set [11] turned out to be 47800 nM. In addition, it took a dose of 354 µmol/kg to reach the 50% effect level in the data set on Rattus norvegicus [14] (ED50).
Regarding `Cc1cccc(C)c1NC(=O)c1ccc(O)cc1`, the Activity entry (in the data set with Mus musculus [3]; with Rattus norvegicus [19]; in the data set with Rattus norvegicus [16]; in the data set with Rattus norvegicus [20]; in data set [21]; in data set [22]) was “activity in 0-25% of administered animals” throughout. Also, in [23], the Activity entry is on record as “activity in 0-25% of administered animals”. Further, the IC50 in [11] was determined as 350 nM. Further, in the data set on Rattus norvegicus [14], it took a dose of 284 µmol/kg to reach the 50% effect level (ED50).
With `Cc1ccc(N)c(C)c1N1C(=O)c2ccccc2C1=O`, in the data set with Mus musculus [24], the Activity result is “signifies activity at 300 mg/kg”.
`Cc1cccc(C)c1N1C(=O)c2ccc(O)cc2C1=O`: the Activity result (in the data set on Mus musculus [25]; with Mus musculus [3]; in the data set on Rattus norvegicus [26]; in the data set with Rattus norvegicus [20]; in the data set on Rattus norvegicus [27]; in data set [21]) was “activity in 0-25% of administered animals” in each case. Besides, the Activity entry in data set [18] is “activity in 0-25% of administered animals”. For the same compound, the IC50 in data set [11] was 1860 nM. For the same compound, in the data set with Rattus norvegicus [14], it took a dose of 369 µmol/kg to reach the 50% effect level (ED50).
In the case of `Cc1cccc(C)c1N1C(=O)c2ccccc2C1=O`, the Activity result (in the data set on Mus musculus [15]; with Rattus norvegicus [19]; in the data set with Rattus norvegicus [16]; in data set [21]; in [22]) was “activity in 0-25% of administered animals” each time. In addition, the IC50 in [11] was 161000 nM. The ED50 with Rattus norvegicus [14] was 231 µmol/kg.
